According to ChEMBL document CHEMBL1139407, “Pyridyl and thiazolyl bisamide CSF-1R inhibitors for the treatment of cancer” (Bioorg Med Chem Lett, 2008):
One block for each molecule: values may come before it.

What was measured:
[1] = target: T1, Macrophage colony-stimulating factor 1 receptor (Homo sapiens, UniProt P07333); test: Inhibition of CSF1R
NIH3T3 = test: Antiproliferative activity against mouse 3T3 cells expressing human CSF1R after 72 hrs by Celltiter assay; assay type: functional
How it was run: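 3T3 cells engineered with human full-length CSF-1R, seeded in phenol red-free DMEM with 0.05% BSA and incubated overnight. Treated with DMEM containing 80 ng/ml M-CSF plus insulin, transferrin and selenium at multiple compound concentrations. […] Growth read by MTS-type CellTiter 96 Aqueous One after 72 h.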

[2] = Half life in rat at 3 mg/kg, iv and 10 mg/kg, po; assay type: ADME, organism-based; settings: in vivo
[3] = Clearance in rat at 3 mg/kg, iv and 10 mg/kg, po; assay type: ADME, organism-based; settings: in vivo
[4] = Bioavailability in rat at 3 mg/kg, iv and 10 mg/kg, po; assay type: ADME, organism-based; settings: in vivo
[5] = Volume of distribution at steady state in rat at 3 mg/kg, iv and 10 mg/kg, po; assay type: ADME, organism-based; settings: in vivo, read-out: Vdss
Mus musculus [6] = test: Inhibition of phosphorylated CSF1R level in 3T3/CSF1R mutant cells xenografted nude mouse at 50 mg/kg, po after 2 hrs by ELISA; assay type: functional
How it was run: (§1)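 3T3 cells expressing constitutively active human mutant full-length CSF-1R (301–969) were implanted subcutaneously at 5 × 10⁶ cells in female nude mice and grown to tumors >250 mm³. After dosing, tumors were assayed for pCSF-1R by ELISA, and plasma was sampled for drug levels.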

Mus musculus [7] = test: Inhibition of phosphorylated CSF1R level in 3T3/CSF1R mutant cells xenografted nude mouse at 50 mg/kg, po after 6 hrs by ELISA; assay type: functional; how it was run: as §1
[8] = target: RAF proto-oncogene serine/threonine-protein kinase (Homo sapiens) (UniProt P04049); test: Inhibition of cRaf assessed as residual enzyme activity at 1 uM
[9] = target: Tyrosine-protein kinase Fyn (Homo sapiens) (UniProt P06241); test: Inhibition of Fyn assessed as residual enzyme activity at 1 uM
[10] = target: Mast/stem cell growth factor receptor Kit (Homo sapiens) (UniProt P10721); test: Inhibition of cKit assessed as residual enzyme activity at 1 uM
[11] = target: Receptor-type tyrosine-protein kinase FLT3 (Homo sapiens) (UniProt P36888); test: Inhibition of Flt3 assessed as residual enzyme activity at 1 uM
[12] = target: Fibroblast growth factor receptor 1 (Homo sapiens) (UniProt P11362); test: Inhibition of FGFR1 assessed as residual enzyme activity at 1 uM
[13] = target: Platelet-derived growth factor receptor beta (Homo sapiens) (UniProt P09619); test: Inhibition of PDGFRbeta assessed as residual enzyme activity at 1 uM
[14] = target: Tyrosine-protein kinase JAK2 (Homo sapiens) (UniProt O60674); test: Inhibition of JAK2 assessed as residual enzyme activity at 1 uM
[15] = target: Glycogen synthase kinase-3 beta (Homo sapiens) (UniProt P49841); test: Inhibition of GSK3-beta assessed as residual enzyme activity at 1 uM
[16] = target: T1, Macrophage colony-stimulating factor 1 receptor; test: Inhibition of CSF1R assessed as residual enzyme activity at 1 uM
[17] = target: Cyclin-dependent kinase 2 (Homo sapiens) (UniProt P24941); test: Inhibition of CDK2/cyclinA assessed as residual enzyme activity at 1 uM
[18] = target: Serine/threonine-protein kinase pim-1 (Homo sapiens) (UniProt P11309); test: Inhibition of Pim-1 assessed as residual enzyme activity at 1 uM
[19] = target: Mitogen-activated protein kinase 1 (Homo sapiens) (UniProt P28482); test: Inhibition of MAPK1 assessed as residual enzyme activity at 1 uM
[20] = target: Insulin-like growth factor 1 receptor (Homo sapiens) (UniProt P08069); test: Inhibition of IGF1-R assessed as residual enzyme activity at 1 uM
[21] = target: Tyrosine-protein kinase HCK (Homo sapiens) (UniProt P08631); test: Inhibition of Hck assessed as residual enzyme activity at 1 uM
[22] = target: Ephrin type-A receptor 2 (Homo sapiens) (UniProt P29317); test: Inhibition of EphA2 assessed as residual enzyme activity at 1 uM
[23] = target: Vascular endothelial growth factor receptor 2 (Homo sapiens) (UniProt P35968); test: Inhibition of KDR assessed as residual enzyme activity at 1 uM
[24] = target: Epidermal growth factor receptor (Homo sapiens) (UniProt P00533); test: Inhibition of EGFR assessed as residual enzyme activity at 1 uM
[25] = target: Hepatocyte growth factor receptor (Homo sapiens) (UniProt P08581); test: Inhibition of Met assessed as residual enzyme activity at 1 uM
[26] = target: Angiopoietin-1 receptor (Homo sapiens) (UniProt Q02763); test: Inhibition of Tie2 assessed as residual enzyme activity at 1 uM
[27] = target: Proto-oncogene tyrosine-protein kinase Src (Homo sapiens) (UniProt P12931); test: Inhibition of Src assessed as residual enzyme activity at 1 uM
[28] = target: Insulin receptor (Homo sapiens) (UniProt P06213); test: Inhibition of insulin receptor assessed as residual enzyme activity at 1 uM
[29] = target: Inhibitor of nuclear factor kappa-B kinase subunit beta (Homo sapiens) (UniProt O14920); test: Inhibition of IKK-beta assessed as residual enzyme activity at 1 uM

T1 sequence (P07333 whole entry): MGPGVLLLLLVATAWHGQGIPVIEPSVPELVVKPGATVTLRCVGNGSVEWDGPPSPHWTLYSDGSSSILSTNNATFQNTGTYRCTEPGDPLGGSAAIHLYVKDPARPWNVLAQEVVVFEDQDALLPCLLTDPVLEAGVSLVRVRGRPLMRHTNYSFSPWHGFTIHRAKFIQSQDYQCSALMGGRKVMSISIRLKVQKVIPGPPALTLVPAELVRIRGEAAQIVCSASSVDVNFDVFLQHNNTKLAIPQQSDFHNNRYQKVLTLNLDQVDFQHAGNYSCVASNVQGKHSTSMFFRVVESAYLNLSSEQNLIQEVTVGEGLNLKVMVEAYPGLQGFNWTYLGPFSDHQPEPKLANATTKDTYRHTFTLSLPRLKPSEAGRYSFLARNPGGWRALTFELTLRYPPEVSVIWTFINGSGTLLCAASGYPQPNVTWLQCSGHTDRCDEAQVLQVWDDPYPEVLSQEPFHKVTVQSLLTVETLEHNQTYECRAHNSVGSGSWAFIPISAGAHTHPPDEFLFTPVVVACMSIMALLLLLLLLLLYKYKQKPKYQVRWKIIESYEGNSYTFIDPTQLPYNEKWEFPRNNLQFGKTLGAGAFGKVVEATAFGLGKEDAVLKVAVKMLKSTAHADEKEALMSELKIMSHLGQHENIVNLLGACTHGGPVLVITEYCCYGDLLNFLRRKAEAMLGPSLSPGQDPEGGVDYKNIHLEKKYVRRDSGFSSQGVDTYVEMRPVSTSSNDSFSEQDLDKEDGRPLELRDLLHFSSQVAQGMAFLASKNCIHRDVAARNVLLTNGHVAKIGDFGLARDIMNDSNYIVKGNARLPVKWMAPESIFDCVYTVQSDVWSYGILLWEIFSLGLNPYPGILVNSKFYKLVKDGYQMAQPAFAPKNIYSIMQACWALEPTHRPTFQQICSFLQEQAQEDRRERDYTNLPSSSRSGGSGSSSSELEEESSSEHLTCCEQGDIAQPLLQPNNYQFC
Sequence of Glycogen synthase kinase-3 beta (Homo sapiens) (P49841 whole entry, looked up): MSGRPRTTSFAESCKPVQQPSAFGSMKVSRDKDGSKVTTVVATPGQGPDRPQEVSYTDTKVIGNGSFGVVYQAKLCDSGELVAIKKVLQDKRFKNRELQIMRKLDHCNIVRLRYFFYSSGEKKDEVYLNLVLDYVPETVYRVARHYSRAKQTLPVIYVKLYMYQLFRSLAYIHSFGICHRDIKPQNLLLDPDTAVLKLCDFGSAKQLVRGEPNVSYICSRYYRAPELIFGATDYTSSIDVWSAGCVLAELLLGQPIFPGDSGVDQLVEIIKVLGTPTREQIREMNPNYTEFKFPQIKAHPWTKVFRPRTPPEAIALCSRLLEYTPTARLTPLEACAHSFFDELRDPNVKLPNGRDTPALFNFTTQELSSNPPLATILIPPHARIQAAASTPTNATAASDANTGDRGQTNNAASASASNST
Sequence of Fibroblast growth factor receptor 1 (Homo sapiens) (P11362 22-822 limits assumed): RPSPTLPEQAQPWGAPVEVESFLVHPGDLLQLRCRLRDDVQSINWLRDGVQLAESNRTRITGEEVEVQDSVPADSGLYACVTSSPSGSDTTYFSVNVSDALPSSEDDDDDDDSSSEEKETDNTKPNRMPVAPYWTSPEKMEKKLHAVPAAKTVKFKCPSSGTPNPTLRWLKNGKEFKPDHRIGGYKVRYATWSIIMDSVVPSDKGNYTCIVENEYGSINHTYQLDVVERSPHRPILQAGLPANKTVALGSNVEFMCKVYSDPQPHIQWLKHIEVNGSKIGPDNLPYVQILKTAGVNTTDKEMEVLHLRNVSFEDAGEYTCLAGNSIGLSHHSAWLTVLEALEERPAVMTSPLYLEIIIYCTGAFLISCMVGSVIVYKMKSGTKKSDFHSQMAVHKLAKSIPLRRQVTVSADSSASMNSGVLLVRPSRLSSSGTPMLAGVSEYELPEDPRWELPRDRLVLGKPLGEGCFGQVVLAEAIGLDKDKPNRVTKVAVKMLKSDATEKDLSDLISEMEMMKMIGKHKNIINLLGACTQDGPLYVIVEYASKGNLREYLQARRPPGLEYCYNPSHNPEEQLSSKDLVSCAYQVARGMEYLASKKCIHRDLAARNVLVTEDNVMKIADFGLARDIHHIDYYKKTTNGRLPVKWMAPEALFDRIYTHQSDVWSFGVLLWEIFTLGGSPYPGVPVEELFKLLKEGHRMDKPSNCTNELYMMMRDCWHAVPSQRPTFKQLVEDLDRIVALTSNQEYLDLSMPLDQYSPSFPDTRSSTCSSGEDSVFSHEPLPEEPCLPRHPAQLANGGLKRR
Sequence of Receptor-type tyrosine-protein kinase FLT3 (Homo sapiens) (P36888 whole entry): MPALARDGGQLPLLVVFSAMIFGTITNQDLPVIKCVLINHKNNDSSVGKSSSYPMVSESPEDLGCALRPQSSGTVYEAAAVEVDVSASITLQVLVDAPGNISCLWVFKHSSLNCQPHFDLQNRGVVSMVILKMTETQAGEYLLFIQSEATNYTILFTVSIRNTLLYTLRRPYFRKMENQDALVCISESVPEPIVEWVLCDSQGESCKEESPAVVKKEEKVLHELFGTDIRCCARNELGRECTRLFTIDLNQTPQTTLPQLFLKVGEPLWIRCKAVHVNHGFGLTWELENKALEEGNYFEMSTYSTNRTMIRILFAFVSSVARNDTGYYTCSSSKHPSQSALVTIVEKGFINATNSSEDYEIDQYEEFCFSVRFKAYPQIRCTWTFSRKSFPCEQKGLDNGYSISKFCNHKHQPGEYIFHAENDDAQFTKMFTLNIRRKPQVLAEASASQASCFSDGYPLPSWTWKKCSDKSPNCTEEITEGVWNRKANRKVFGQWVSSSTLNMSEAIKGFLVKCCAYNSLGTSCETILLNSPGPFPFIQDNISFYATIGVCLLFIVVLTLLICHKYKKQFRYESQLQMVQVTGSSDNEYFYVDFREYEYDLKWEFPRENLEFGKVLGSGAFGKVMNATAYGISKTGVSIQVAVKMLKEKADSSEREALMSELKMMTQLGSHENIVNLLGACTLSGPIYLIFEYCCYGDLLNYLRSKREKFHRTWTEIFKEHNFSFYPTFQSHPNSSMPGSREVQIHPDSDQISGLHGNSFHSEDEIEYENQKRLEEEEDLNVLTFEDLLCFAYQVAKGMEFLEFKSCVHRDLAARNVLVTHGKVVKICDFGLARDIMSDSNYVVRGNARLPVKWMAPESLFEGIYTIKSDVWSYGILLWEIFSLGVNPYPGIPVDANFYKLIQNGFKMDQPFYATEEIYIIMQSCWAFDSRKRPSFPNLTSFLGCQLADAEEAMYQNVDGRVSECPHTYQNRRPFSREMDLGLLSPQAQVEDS
Sequence of Hepatocyte growth factor receptor (Homo sapiens) (P08581 whole entry): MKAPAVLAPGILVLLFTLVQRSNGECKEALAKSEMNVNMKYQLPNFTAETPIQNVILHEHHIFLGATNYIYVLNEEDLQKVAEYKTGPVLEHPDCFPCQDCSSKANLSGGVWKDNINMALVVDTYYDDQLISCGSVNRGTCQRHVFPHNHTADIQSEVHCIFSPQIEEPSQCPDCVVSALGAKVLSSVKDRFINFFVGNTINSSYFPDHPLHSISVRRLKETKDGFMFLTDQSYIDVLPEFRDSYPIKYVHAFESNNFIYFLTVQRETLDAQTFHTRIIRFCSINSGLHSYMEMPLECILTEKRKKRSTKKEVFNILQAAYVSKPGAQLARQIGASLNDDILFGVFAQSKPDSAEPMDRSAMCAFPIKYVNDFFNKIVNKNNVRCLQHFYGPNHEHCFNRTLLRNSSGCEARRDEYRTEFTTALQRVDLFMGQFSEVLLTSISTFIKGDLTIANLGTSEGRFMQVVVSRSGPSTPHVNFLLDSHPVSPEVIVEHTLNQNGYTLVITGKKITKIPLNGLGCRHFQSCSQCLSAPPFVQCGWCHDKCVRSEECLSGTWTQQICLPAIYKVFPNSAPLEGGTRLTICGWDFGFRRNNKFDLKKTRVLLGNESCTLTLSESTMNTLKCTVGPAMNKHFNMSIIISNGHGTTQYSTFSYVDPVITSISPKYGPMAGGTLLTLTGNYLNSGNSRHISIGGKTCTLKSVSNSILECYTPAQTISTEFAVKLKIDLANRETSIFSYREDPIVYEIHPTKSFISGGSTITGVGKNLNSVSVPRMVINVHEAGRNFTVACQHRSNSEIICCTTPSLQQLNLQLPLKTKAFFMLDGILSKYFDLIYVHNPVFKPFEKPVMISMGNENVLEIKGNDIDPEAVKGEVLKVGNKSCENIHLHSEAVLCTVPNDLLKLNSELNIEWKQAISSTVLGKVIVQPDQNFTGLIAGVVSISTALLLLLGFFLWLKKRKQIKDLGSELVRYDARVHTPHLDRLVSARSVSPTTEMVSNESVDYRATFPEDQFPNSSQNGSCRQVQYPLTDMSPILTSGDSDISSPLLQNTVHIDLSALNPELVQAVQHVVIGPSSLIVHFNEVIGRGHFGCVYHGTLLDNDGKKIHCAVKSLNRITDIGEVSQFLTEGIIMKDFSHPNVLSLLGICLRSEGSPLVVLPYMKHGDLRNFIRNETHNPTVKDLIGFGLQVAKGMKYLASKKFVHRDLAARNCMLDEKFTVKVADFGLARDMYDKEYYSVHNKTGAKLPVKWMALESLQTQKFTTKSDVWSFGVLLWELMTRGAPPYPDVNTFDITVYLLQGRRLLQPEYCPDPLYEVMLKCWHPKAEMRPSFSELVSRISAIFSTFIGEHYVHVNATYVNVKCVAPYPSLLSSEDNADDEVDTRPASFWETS
Sequence of Mitogen-activated protein kinase 1 (Homo sapiens) (P28482 whole entry): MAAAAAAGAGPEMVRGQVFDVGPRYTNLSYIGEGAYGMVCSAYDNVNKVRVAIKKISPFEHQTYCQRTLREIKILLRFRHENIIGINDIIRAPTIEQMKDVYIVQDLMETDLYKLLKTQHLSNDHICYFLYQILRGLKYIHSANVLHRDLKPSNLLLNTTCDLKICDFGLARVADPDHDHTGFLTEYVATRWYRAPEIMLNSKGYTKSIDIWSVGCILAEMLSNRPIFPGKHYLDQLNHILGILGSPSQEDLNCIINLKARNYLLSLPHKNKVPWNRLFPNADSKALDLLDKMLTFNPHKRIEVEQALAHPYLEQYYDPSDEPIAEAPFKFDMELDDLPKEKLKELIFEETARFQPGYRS

SMILES: Cc1ncc(NC(=O)c2cc(NC(=O)c3cccc(C(F)(F)F)c3)ccc2C)s1
- IC50 [1]: 10 nM
- Activity (NIH3T3): 0.11 µM

SMILES: Cc1cc(C)cc(C(=O)Nc2ccc(Cl)c(C(=O)Nc3cnc(C(C)C)s3)c2)c1
- IC50 [1]: 31 nM
- Activity (NIH3T3): 0.11 µM

SMILES: Cc1ncc(NC(=O)c2cc(NC(=O)c3cc(F)cc(Cl)c3)ccc2Cl)s1
- IC50 [1]: 11 nM
- Activity (NIH3T3): 0.13 µM

SMILES: O=C(Nc1ccc(Cl)c(C(=O)Nc2cccnc2)c1)c1ccc(Cl)c(Cl)c1
- IC50 [1]: 3 nM
- Activity (NIH3T3): 0.09 µM

SMILES: O=C(Nc1ccc(Cl)c(C(=O)Nc2cnc(C3CC3)s2)c1)c1cccc(C(F)(F)F)c1
- IC50 [1]: 140 nM
- Activity (NIH3T3): 0.1 µM

SMILES: Cc1ccc(NC(=O)c2cccc(N(C)S(C)(=O)=O)c2)cc1NC(=O)c1ccc2ncccc2c1
- IC50 [1]: 89 nM

SMILES: Cc1ccc(NC(=O)c2cccc(C(F)(F)F)c2)cc1C(=O)Nc1ccccc1
- IC50 [1]: > 50000 nM
- Activity (NIH3T3): >10 µM

SMILES: CCN(CC)CCNC(=O)c1c(C)[nH]c(/C=C2\C(=O)Nc3ccc(F)cc32)c1C.O=C(O)C[C@H](O)C(=O)O [SUNITINIB MALATE]
- Activity (NIH3T3): 0.09 µM

SMILES: Cc1cc(C)cc(C(=O)Nc2ccc(C)c(C(=O)Nc3cnc(C)s3)c2)c1
- IC50 [1]: 4 nM
- Activity (NIH3T3): 0.1 µM

SMILES: Cc1cc(C)cc(C(=O)Nc2ccc(Cl)c(C(=O)Nc3cnc(C)s3)c2)c1
- half-life [2]: 1.3 h
- clearance [3]: 14 mL/min/kg
- bioavailability [4]: 27%
- IC50 [1]: 6 nM
- Activity (NIH3T3): 0.06 µM
- inhibition in vivo at 50 mg/kg (Mus musculus [6]): 90%
- inhibition in vivo at 50 mg/kg (Mus musculus [7]): 60%
- Vd [5]: 1.2 L/kg

SMILES: Cc1ncc(NC(=O)c2cc(NC(=O)c3cccc(C(F)(F)F)c3)ccc2Cl)s1
- half-life [2]: 1.2 h
- Activity [8]: 9%
- Activity [9]: 7%
- Activity [10]: 57%
- clearance [3]: 13 mL/min/kg
- Activity [11]: 114%
- Activity [12]: 111%
- bioavailability [4]: 62%
- Activity [13]: 45%
- Activity [14]: 112%
- Activity [15]: 91%
- Activity [16]: 1%
- Activity [17]: 95%
- IC50 [1]: 7 nM
- Activity (NIH3T3): 0.05 µM
- Activity [18]: 116%
- inhibition in vivo at 50 mg/kg (Mus musculus [6]): 70%
- inhibition in vivo at 50 mg/kg (Mus musculus [7]): 35%
- Activity [19]: 116%
- Activity [20]: 107%
- Activity [21]: 6%
- Vd [5]: 1.1 L/kg
- Activity [22]: 5%
- Activity [23]: 10%
- Activity [24]: 118%
- Activity [25]: 109%
- Activity [26]: 111%
- Activity [27]: 10%
- Activity [28]: 108%
- Activity [29]: 112%

SMILES: Cc1ccc(C(=O)Nc2cccc(C(F)(F)F)c2)cc1NC(=O)c1cccnc1
- IC50 [1]: 32 nM
- Activity (NIH3T3): 1.34 µM

SMILES: Cc1ncc(NC(=O)c2cc(NC(=O)c3cc(F)cc(C(F)(F)F)c3)ccc2Cl)s1
- half-life [2]: 7.3 h
- clearance [3]: 2 mL/min/kg
- bioavailability [4]: 31%
- IC50 [1]: 7 nM
- Activity (NIH3T3): 0.11 µM
- inhibition in vivo at 50 mg/kg (Mus musculus [6]): 100%
- inhibition in vivo at 50 mg/kg (Mus musculus [7]): 100%
- Vd [5]: 1.4 L/kg

SMILES: Cc1ccc(NC(=O)c2cccc(C(F)(F)F)c2)cc1NC(=O)c1cccnc1
- IC50 [1]: 11 nM
- Activity (NIH3T3): 2.15 µM

SMILES: CC(C)c1ncc(NC(=O)c2cc(NC(=O)c3cccc(C(F)(F)F)c3)ccc2Cl)s1
- half-life [2]: 1 h
- clearance [3]: 37 mL/min/kg
- bioavailability [4]: 65%
- IC50 [1]: 13 nM
- Activity (NIH3T3): 0.15 µM
- Vd [5]: 2.2 L/kg

SMILES: Cc1cc(C)cc(C(=O)Nc2ccc(Cl)c(C(=O)Nc3cncs3)c2)c1
- IC50 [1]: 3 nM
- Activity (NIH3T3): 0.11 µM

SMILES: Cc1ncc(NC(=O)c2cc(NC(=O)c3cccc(Cl)c3)ccc2C)s1
- IC50 [1]: 7 nM
- Activity (NIH3T3): 0.32 µM

Second part, led by results:

- IC50 [1]: 14 nM
SMILES: O=C(Nc1ccc(Cl)c(C(=O)Nc2cccnc2)c1)c1cccc(Br)c1
- Activity (NIH3T3): 0.26 µM

- IC50 [1]: 8 nM
SMILES: Cc1cc(C)cc(C(=O)Nc2ccc(Cl)c(C(=O)Nc3cccnc3)c2)c1
- Activity (NIH3T3): 0.05 µM

- half-life [2]: 1 h
- clearance [3]: 16 mL/min/kg
- bioavailability [4]: 40%
- IC50 [1]: 37 nM
- Vd [5]: 1 L/kg
SMILES: Cc1ccc(NC(=O)c2cccc(C(F)(F)F)c2)cc1C(=O)Nc1cccnc1
- Activity (NIH3T3): 0.23 µM

- half-life [2]: 0.5 h
- clearance [3]: 54 mL/min/kg
- bioavailability [4]: 20%
- IC50 [1]: 5 nM
- Vd [5]: 1.8 L/kg
SMILES: O=C(Nc1ccc(Cl)c(C(=O)Nc2cncs2)c1)c1cccc(Cl)c1
- Activity (NIH3T3): 0.52 µM

- half-life [2]: 0.8 h
- clearance [3]: 30 mL/min/kg
- bioavailability [4]: 28%
- IC50 [1]: 10 nM
- Vd [5]: 1.3 L/kg
SMILES: Cc1cccc(C(=O)Nc2ccc(Cl)c(C(=O)Nc3cccnc3)c2)c1
- Activity (NIH3T3): 0.24 µM

- IC50 [1]: 6900 nM
SMILES: Cc1ccc(C(=O)Nc2cccc(C(F)(F)F)c2)cc1C(=O)Nc1cccnc1

- IC50 [1]: 25 nM
SMILES: O=C(Nc1ccc(Cl)c(C(=O)Nc2cccnc2)c1)c1cccc(F)c1
- Activity (NIH3T3): 1.64 µM

- IC50 [1]: 9 nM
SMILES: COc1cccc(C(=O)Nc2ccc(Cl)c(C(=O)Nc3cccnc3)c2)c1
- Activity (NIH3T3): 0.94 µM

- IC50 [1]: 3 nM
SMILES: O=C(Nc1ccc(Cl)c(C(=O)Nc2cccnc2)c1)c1cc(Cl)cc(Cl)c1
- Activity (NIH3T3): 0.13 µM

- IC50 [1]: 16 nM
SMILES: CN(C)c1cccc(C(=O)Nc2ccc(Cl)c(C(=O)Nc3cccnc3)c2)c1
- Activity (NIH3T3): 0.77 µM

- half-life [2]: 1.2 h
- clearance [3]: 58 mL/min/kg
- bioavailability [4]: 40%
- IC50 [1]: 3 nM
- Vd [5]: 4.2 L/kg
SMILES: O=C(Nc1ccc(Cl)c(C(=O)Nc2cncs2)c1)c1cccc(C(F)(F)F)c1
- Activity (NIH3T3): 0.27 µM

- half-life [2]: 1.1 h
- clearance [3]: 16 mL/min/kg
- bioavailability [4]: 33%
- IC50 [1]: 10 nM
- Vd [5]: 1.4 L/kg
SMILES: O=C(Nc1ccc(Cl)c(C(=O)Nc2cccnc2)c1)c1cccc(Cl)c1
- Activity (NIH3T3): 0.33 µM

- half-life [2]: 1 h
- clearance [3]: 20 mL/min/kg
- bioavailability [4]: 76%
- IC50 [1]: 16 nM
- Vd [5]: 1.5 L/kg
SMILES: O=C(Nc1ccc(Cl)c(C(=O)Nc2cccnc2)c1)c1cccc(C(F)(F)F)c1
- Activity (NIH3T3): 0.14 µM

- half-life [2]: 0.9 h
- clearance [3]: 12 mL/min/kg
- bioavailability [4]: 43%
- IC50 [1]: 4 nM
- Vd [5]: 0.9 L/kg
SMILES: Cc1ncc(NC(=O)c2cc(NC(=O)c3cccc(Cl)c3)ccc2Cl)s1
- Activity (NIH3T3): 0.18 µM

- IC50 [1]: 5 nM
SMILES: Cc1ccc(C(=O)Nc2ccc(Cl)c(C(=O)Nc3cccnc3)c2)cc1C
- Activity (NIH3T3): 0.15 µM
